The nature of assay [1]: Cytotoxicity against human NCI49 cell lines. It counts as cell-based.
A short description of assay [2]: Cytotoxicity against human Molt4/C8 cells. It counts as cell-based. As to conditions: MOLT-4. The method in brief:
(§1)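 Human Molt 4/C8 and CEM T-lymphocytes and murine L1210 cells were each exposed to at least three compound concentrations at 37 °C for 48 h. Growth inhibition was then measured, and IC50 values were derived from it.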

The subject of assay [3] is HCC 2998. Put plainly: Cytotoxicity against human HCC2998 cells. It counts as cell-based.
The subject of assay [4] is SR. The assay is described as follows: Cytotoxicity against human SR cells. It counts as cell-based.
Assay [5] has as its system KM12. The assay is described as follows: Cytotoxicity against human KM12 cells. It counts as cell-based.
Assay [6] can be described thus: Cytotoxicity against human HL60 (TB) cells. It counts as cell-based. As to conditions: HL-60.
In assay [7] the test system is COLO 205. Put plainly: Cytotoxicity against human COLO205 cells. It counts as cell-based.
Assay [8] has as its system L1210. Put plainly: Cytotoxicity against […] mouse L1210 cells. In kind it is cell-based. The method in brief:
as §1

The nature of assay [9]: Cytotoxicity against human RPMI8226 cells. In kind it is cell-based. As to conditions: RPMI-8226.
The test system of assay [10] is CCRF-CEM. The assay is described as follows: Cytotoxicity against human CEM cells. In kind it is cell-based. The procedure, abridged: as §1
Assay [11] relates to SW-620. Put plainly: Cytotoxicity against human SW620 cells. In kind it is cell-based.
Assay [12] deals with HCT-116. The assay is described as follows: Cytotoxicity against human HCT116 cells. It counts as cell-based.
The subject of assay [13] is HCT-15. Put plainly: Cytotoxicity against human HCT15 cells. In kind it is cell-based.
Assay [14] has as its system K562. The assay is described as follows: Cytotoxicity against human K562 cells. In kind it is cell-based.
Assay [15] has as its system HepG2. The assay is described as follows: Induction of apoptosis in human HepG2 cells at 20 uM by TUNEL assay. It counts as functional. The method in brief: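 HepG2 cells (ATCC) were kept in DMEM with 10% fetal calf serum and penicillin G/streptomycin/amphotericin B, at 37 °C in humidified 5% CO2. Cells on chambered slides were treated with the compound; controls had no addition or DMSO only. After 48 h, cells were fixed, permeabilized and TUNEL-stained (fluorescein). Labelled apoptotic cells were counted by fluorescence microscopy and reported as a percentage.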

SMILES strings stand for the structures.

The values that follow come from ChEMBL document CHEMBL1144477, “Design, synthesis and cytotoxic properties of novel 1-[4-(2-alkylaminoethoxy)phenylcarbonyl]-3,5-bis(arylidene)-4-piperidones and related compounds” (Eur J Med Chem, 2007).

For orientation: IC50 means the concentration that gives 50% inhibition. Read a low IC50 as inhibition by little substance.

For `CC[N+](C)(CC)CCOc1ccc(C(=O)N2C/C(=C\c3ccccc3)C(=O)/C(=C/c3ccccc3)C2)cc1`, the IC50 in assay [1] is more than 41.7 µM; in assay [2] it was 124 µM; in assay [3], 28.2 µM; in assay [4], 38 µM; in [5], 43.7 µM; in assay [6], more than 50.1 µM. Also, the IC50 is 20.4 µM in [7]; 160 µM in [8]; 17.4 µM in [9]; 110 µM in assay [10]; 30.2 µM in assay [11]; more than 50.1 µM in assay [12]. Also, the IC50 in [13] is more than 50.1 µM; in assay [14], 43.7 µM.

`O=C1/C(=C/c2ccc(Cl)cc2)CN(C(=O)c2ccc(OCCN3CCCCC3)cc2)C/C1=C\c1ccc(Cl)cc1`: the half-inhibitory concentration (IC50) in [1] was more than 11.5 µM; in [2] it was 34 µM; in [3], 1.58 µM; in assay [4], 2.29 µM; in [5], 19.1 µM; in assay [6], 20.4 µM. Further, the IC50 in [7] was 15.8 µM; in assay [8], 103 µM; in assay [9], 0.759 µM; in assay [10], 9.98 µM; in [11], 3.55 µM; in assay [12], 47.9 µM. Moreover, the IC50 was found to be 49 µM in [13] and 4.37 µM in assay [14].

For `CN(C)CCOc1ccc(C(=O)N2C/C(=C\c3ccc(Cl)cc3)C(=O)/C(=C/c3ccc(Cl)cc3)C2)cc1`, the IC50 in [1] worked out at 1.91 µM; in assay [2], 1.44 µM; in [3], 0.263 µM; in assay [4], 0.126 µM; in [5], 1.74 µM; in assay [6], 1.41 µM. The IC50 turned out to be 1.7 µM in assay [7]; 7.18 µM in assay [8]; 0.098 µM in [9]; 1.09 µM in [10]; 0.209 µM in [11]; 6.03 µM in assay [12]. Also, the IC50 was 0.295 µM in [13] and 0.331 µM in [14].

For `Cl.O=C1/C(=C/c2ccc(Cl)cc2)CN(C(=O)c2ccc(OCCN3CCOCC3)cc2)C/C1=C\c1ccc(Cl)cc1`, the 50% inhibitory concentration (IC50) is less than 0.562 µM in assay [1]; 18.8 µM in [2]; less than 0.005 µM in assay [3]; 2.29 µM in [5]; 5.5 µM in assay [6]; 81.4 µM in assay [8]. Besides, the IC50 in [9] amounted to 0.132 µM; in [10], 8.26 µM; in assay [11] it was 1.45 µM; in assay [12] it was 7.25 µM; in assay [13], 2.19 µM; in assay [14], 6.76 µM. The Activity in [15] came out at 29.25%.

For `Cc1ccc(/C=C2\CN(C(=O)c3ccc(OCCN(C)C)cc3)C/C(=C\c3ccc(C)cc3)C2=O)cc1`, the IC50 stood at 1.15 µM in assay [1]; 1.39 µM in assay [2]; 0.229 µM in assay [3]; 0.479 µM in [4]; 0.776 µM in assay [5]; 1.32 µM in assay [6]. In addition, the IC50 in assay [7] was 1.02 µM; in [8], 7.14 µM; in assay [9] it was 0.224 µM; in [10], 0.884 µM; in [11], 0.562 µM; in assay [12] it was 1.38 µM. In addition, the values for the IC50 in assay [13] and in [14] were 0.912 µM and 1.82 µM, respectively.
